Test results: ChEMBL document CHEMBL6182837, “Discovery and biological evaluation of nitrofuranyl-pyrazolopyrimidine hybrid conjugates as potent antimicrobial agents targeting Staphylococcus aureus and methicillin-resistant S. aureus” (RSC Med Chem, 2025)
≈ marks a conversion by molar mass, not a printed value. Calls of active or inactive are those of the source. The rule behind the calls is not given here.

What was measured:
[1] = Terminal half life in male Balb/c mouse at 1 mg/kg, iv by LC-MS/MS analysis; format: ADME, organism-based; settings: in vivo, read-out: beta t1/2 (converted)
Outline: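 Balb/c mice dosed intravenously at 1 mg kg−1; plasma pharmacokinetic profile analysed for half-life, C0, AUC0−t and clearance.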

[2] = Cytotoxicity in human HepG2 cells incubated for 24 hrs by MTT assay; format: toxicity, cell-based
Outline: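 HepG2 cells, 1 × 10^4 per well in DMEM/10% FBS, 24 h attachment; compounds 200 to 0.19 μg ml−1 for 24 h at 37 °C, 5% CO2; MTT 2.5 mg ml−1 for 3 h, formazan in DMSO, OD 570 nm; doxorubicin 10 μM control.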

Staphylococcus aureus [3] = assay: Additive antibacterial activity against Staphylococcus aureus ATCC 29213 assessed as fractional inhibitory concentration index at 0.02 ug/ml incubated up to 24 hrs in presence of ciprofloxacin by checkerboard analysis; format: functional; settings: dose 0.02 µg/ml
Outline: (§1)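 Checkerboard microdilution in cation-adjusted MHB, done per CLSI. The compound and partner antibiotic were dissolved in DMSO. The antibiotic was serially diluted across the plate and the compound was twofold serially diluted into the wells to make the combinations. Each well received 0.1 ml of inoculum, a 0.5 McFarland suspension (1.5 × 10^8 CFU ml−1) diluted 1:100 in MHB. Plates were incubated 24 h at 37 °C, then read with Alamar blue (0.04%). FIC index was calculated.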

Staphylococcus aureus [4] = assay: Bactericidal activity against Staphylococcus aureus ATCC 29213 assessed as reduction in bacterial count at 2 to 4 times MIC incubated for 2 hrs by time-kill assay
[5] = Hemolytic activity in rabbit erythrocytes up to 200 ug/ml incubated for 4 hrs by absorbance based assay; format: toxicity, cell-based, Oryctolagus cuniculus; settings: erythrocyte, dose < 200 µg/ml
Staphylococcus aureus [6] = assay: Induction of resistance development in methicillin-resistant Staphylococcus aureus ATCC 15187 assessed as fold increase in MIC at 0.5 MIC measured after 20 passages relative to control; format: functional
Outline: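 Bacteria were serially passaged for 20 days after exposure to a sublethal drug concentration. MIC was determined at each passage. Vancomycin and norfloxacin were run as control agents.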

[7] = Solubility of compound in water; format: physicochemical
Staphylococcus aureus [8] = assay: Antibacterial activity against Staphylococcus aureus SA-K2191 overexpressing MsrA by Alamar blue staining based analysis; format: functional
[9] = Volume of distribution in male Balb/c mouse at 1 mg/kg, iv by LC-MS/MS analysis; format: ADME, organism-based; settings: in vivo
Outline: (§2)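 Balb/c mice dosed 1 mg kg−1 intravenously or 30 mg kg−1 orally (2.5 mg kg−1 oral also given); plasma PK parameters derived.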

Staphylococcus aureus [10] = assay: Antibacterial activity against methicillin-resistant Staphylococcus aureus ATCC 15187 infected in male Balb/c/c mouse assessed as reduction in bacterial load in lung at 50 to 100 mg/kg measured after 24 hrs by colony counting method; format: functional, organism-based; settings: dose 50-100 mg/kg
Outline: (§3)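 Mouse peritonitis model: 0.1 ml MRSA suspension (10^8 CFU ml−1) given intraperitoneally; treatment intraperitoneal at 50 or 100 mg kg−1 at 2 and 5 h post-infection, with saline and vancomycin (50 mg kg−1) controls; killed at 24 h; kidney and lung homogenates plated on Mueller–Hinton agar with 20 μg ml−1 ciprofloxacin, 24 h; CFU ml−1; unpaired t-test.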

Staphylococcus aureus [11] = assay: Inhibition of biofilm formation of methicillin-resistant Staphylococcus aureus ATCC 15187 incubated for 27 hrs by absorbance based method; format: functional, organism-based
[12] = Efflux ratio of permeability across basal to apical side over apical to basal side in human Caco-2 cells; format: ADME, cell-based
Staphylococcus aureus [13] = assay: Bactericidal activity against Staphylococcus aureus ATCC 29213 assessed as reduction in bacterial count at 2 to 4 times MIC incubated for 2 to 24 hrs by time-kill assay relative to control; format: functional; set-up: scale not given: the % may be the effect or the level left; settings: time 2-24 hrs
Staphylococcus aureus [14] = assay: Induction of morphological disruption in Staphylococcus aureus ATCC 29213 incubated for 2 to 6 hrs by SEM analysis; format: functional, organism-based; settings: time 2-6 hrs
Outline: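 S. aureus incubated 2 h and 6 h with compound at 1×, 2×, 4× MIC, imaged by scanning electron microscopy; untreated, vancomycin and daptomycin (1×, 2× MIC) controls.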

Staphylococcus aureus [15] = assay: Antibacterial activity against Staphylococcus aureus ATCC 29213 incubated for 24 hrs by Alamar blue staining based microdilution method; format: functional
Staphylococcus aureus [16] = assay: Induction of morphological disruption in methicillin-resistant Staphylococcus aureus ATCC 15187 incubated for 2 to 6 hrs by SEM analysis; format: functional, organism-based; settings: time 2-6 hrs
Outline: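 Bacteria incubated for 2 h and 6 h at 1×, 2× and 4× MIC, with vancomycin and daptomycin at 1× and 2× MIC and untreated cells; cell morphology imaged by scanning electron microscopy.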

Staphylococcus aureus [17] = assay: Antibacterial activity against Ciprofloxacin-sensitive Staphylococcus aureus […] by Alamar blue staining based analysis; format: functional
Staphylococcus aureus [18] = assay: Synergistic antibacterial activity against methicillin-resistant Staphylococcus aureus ATCC 15187 assessed as fractional inhibitory concentration index at 0.075 ug/ml incubated up to 24 hrs in presence of rifampicin by checkerboard analysis; format: functional; settings: dose 0.075 µg/ml; outline: as §1
[19] = C0 in male Balb/c mouse at 1 mg/kg, iv by LC-MS/MS analysis; format: ADME, organism-based; settings: in vivo; outline: as §2
Staphylococcus aureus [20] = assay: Induction of resistance development in methicillin-resistant Staphylococcus aureus ATCC 15187 at 0.5 MIC measured after […]; format: functional, organism-based; settings: 0.5 M
Outline: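 Bacteria serially passaged under sublethal drug exposure over 20 days, with MIC redetermined at each passage; vancomycin and norfloxacin as controls.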

[21] = AUC (0 to infinity) in male Balb/c mouse at 30 mg/kg, po by LC-MS/MS analysis; format: ADME, organism-based; settings: in vivo; outline: as §2
[22] = Cytotoxicity against mouse RAW264.7 cells incubated for 48 to 72 hrs by absorbance based assay; format: toxicity, cell-based
Outline: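 MTT read-out: macrophage cells plated at 1 × 10^4 cells per well in DMEM with 10% FBS, 37 °C, 5% CO2; treatment 48 h and 72 h; 2.5 mg ml−1 MTT 3 h, formazan dissolved in DMSO, OD 570 nm; doxorubicin 10 μM control.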

Staphylococcus aureus [23] = assay: Synergistic bactericidal activity against methicillin-resistant Staphylococcus aureus ATCC 15187 assessed as reduction in bacterial count at 0.075 ug/ml measured after 24 hrs in presence of rifampicin by time-kill assay; format: functional, organism-based; settings: dose 0.075 µg/ml
[24] = Lipophilicity, logP of compound; format: physicochemical; settings: octanol/water
Staphylococcus aureus [25] = assay: Additive antibacterial activity against Staphylococcus aureus ATCC 29213 assessed as fractional inhibitory concentration index at 0.02 ug/ml incubated up to 24 hrs in presence of rifampicin by checkerboard analysis; format: functional; settings: dose 0.02 µg/ml; outline: as §1
[26] = Tmax in male Balb/c mouse at 30 mg/kg, po by LC-MS/MS analysis; format: ADME, organism-based; settings: in vivo; outline: as §2
[27] = Lipophilicity, logD of compound; format: physicochemical; settings: octanol/water
Staphylococcus aureus [28] = assay: Antibacterial activity against methicillin-resistant Staphylococcus aureus ATCC 15187 infected in male Balb/c/c mouse assessed as reduction in bacterial load in kidney at 50 to 100 mg/kg measured after 24 hrs by colony counting method; format: functional, organism-based; settings: dose 50-100 mg/kg; outline: as §3
[29] = Volume of distribution in male Balb/c mouse at 30 mg/kg, po by LC-MS/MS analysis; format: ADME, organism-based; settings: in vivo; outline: as §2
Staphylococcus aureus [30] = assay: Antibacterial activity against Staphylococcus aureus SA-1199B overexpressing NorA by Alamar blue staining based analysis; format: functional

CCCc1nn(C)c2c(Nc3ccc(O)cc3)nc(-c3ccc([N+](=O)[O-])o3)nc12
half-life [1]: 30 min
IC50 at 24 h [2]: > 50 µg/mL
fractional inhibitory concentration index (FICI) (Staphylococcus aureus [3]): 1
Activity (Staphylococcus aureus [4]): Active
Activity [5]: Non-toxic
fold change (FC) (Staphylococcus aureus [6]): 3200
solubility [7]: 1 µg/mL (≈ 2.54 µM)
MIC (Staphylococcus aureus [8]): 0.15 µg/mL (≈ 0.38 µM)
Vd [9]: 1.69 L/kg
Activity (Staphylococcus aureus [10]): Active; Significantly Lesser Effect Was Observed At 50 To 100 Mg/Kg Compared To Vancomycin
inhibition (Staphylococcus aureus [11]): Dose-dependent-effect
efflux ratio [12]: 1.3
Activity (Staphylococcus aureus [13]): 99.9%
Activity (Staphylococcus aureus [14]): Active
MIC (Staphylococcus aureus [15]): 0.64 µg/mL (≈ 1.62 µM)
Activity (Staphylococcus aureus [16]): Active
MIC (Staphylococcus aureus [17]): 0.3 µg/mL (≈ 0.761 µM)
fractional inhibitory concentration index (FICI) (Staphylococcus aureus [18]): 0.5
C0 [19]: 552 ng/mL
Activity (Staphylococcus aureus [20]): inactive
AUC(0-inf) [21]: 3150 ng·h/mL
IC50 [22]: > 100 µg/mL
Activity (Staphylococcus aureus [23]): Moderate_effect
logP [24]: 2.92
fractional inhibitory concentration index (FICI) (Staphylococcus aureus [25]): 0.7
Tmax [26]: 30 min
logD [27]: 2.92
Activity (Staphylococcus aureus [28]): Active; Significantly Greater Effect Was Observed At 50 Mg/Kg Compared To Vancomycin
Vd [29]: 4.75 L/kg
MIC (Staphylococcus aureus [30]): 0.6 µg/mL (≈ 1.52 µM)
